{
  "source": "paper PMC3137751",
  "about": "(Biochemistry, 2010)",
  "molecules": {"B1": {"name": "IDH1/IDH2 (Saccharomyces cerevisiae S288C) (protein)", "chain 1": "ATAAQAERTLPKKYGGRFTVTLIPGDGVGKEITDSVRTIFEAENIPIDWETINIKQTDHKEGVYEAVESLKRNKIGLKGLWHTPADQTGHGSLNVALRKQLDIYANVALFKSLKGVKTRIPDIDLIVIRENTEGEFSGLEHESVPGVVESLKVMTRPKTERIARFAFDFAKKYNRKSVTAVHKANIMKLGDGLFRNIITEIGQKEYPDIDVSSIIVDNASMQAVAKPHQFDVLVTPSMYGTILGNIGAALIGGPGLVAGANFGRDYAVFEPGSRHVGLDIKGQNVANPTAMILSSTLMLNHLGLNEYATRISKAVHETIAEGKHTTRDIGGSSSTTDFTNEIINKLSTM", "chain 2": "ATVKQPSIGRYTGKPNPSTGKYTVSFIEGDGIGPEISKSVKKIFSAANVPIEWESCDVSPIFVNGLTTIPDPAVQSITKNLVALKGPLATPIGKGHRSLNLTLRKTFGLFANVRPAKSIEGFKTTYENVDLVLIRENTEGEYSGIEHIVCPGVVQSIKLITRDASERVIRYAFEYARAIGRPRVIVVHKSTIQRLADGLFVNVAKELSKEYPDLTLETELIDNSVLKVVTNPSAYTDAVSVCPNLYGDILSDLNSGLSAGSLGLTPSANIGHKISIFEAVHGSAPDIAGQDKANPTALLLSSVMMLNHMGLTNHADQIQNAVLSTIASGPENRTGDLAGTATTSSFTEAVIKRL"}, "B2": {"name": "^-5IDH1^G15D/IDH2 enzyme (complex, yeast)", "chain 1": "AERTLPKKYDGRFTVTLIPGDGVGKEITDSVRTIFEAENIPIDWETINIKQTDHKEGVYEAVESLKRNKIGLKGLWHTPADQTGHGSLNVALRKQLDIYANVALFKSLKGVKTRIPDIDLIVIRENTEGEFSGLEHESVPGVVESLKVMTRPKTERIARFAFDFAKKYNRKSVTAVHKANIMKLGDGLFRNIITEIGQKEYPDIDVSSIIVDNASMQAVAKPHQFDVLVTPSMYGTILGNIGAALIGGPGLVAGANFGRDYAVFEPGSRHVGLDIKGQNVANPTAMILSSTLMLNHLGLNEYATRISKAVHETIAEGKHTTRDIGGSSSTTDFTNEIINKLSTM", "chain 2": "B1 chain 2"}, "B3": {"name": "wild-type IDH1/IDH2 enzyme (yeast NAD+-specific isocitrate dehydrogenase) (complex)", "chain 1": "B1 chain 1", "chain 2": "B1 chain 2"}, "B4": {"name": "^-5IDH1^D168K/IDH2 (Saccharomyces cerevisiae S288C; D179K) (protein)", "chain 1": "B2 chain 1 with D10G, D163K", "chain 2": "B1 chain 2"}, "B5": {"name": "^-5IDH1^G15D/IDH2: truncated -5 IDH1 with G15D replacement plus IDH2; tetrameric (protein)", "chain 1": "B2 chain 1", "chain 2": "B1 chain 2", "modifications": "left off: histidine tag, C-terminal, kept"}, "B6": {"name": "IDH1^G15D/IDH2 enzyme (complex, yeast)", "chain 1": "B1 chain 1 with G15D", "chain 2": "B1 chain 2"}, "B7": {"name": "^-5IDH1^D168A/IDH2 enzyme (complex, yeast)", "chain 1": "B2 chain 1 with D10G, D163A", "chain 2": "B1 chain 2"}, "B8": {"name": "^-5IDH1/IDH2: IDH with five residues truncated from the amino terminus of IDH1; octameric (protein)", "chain 1": "B2 chain 1 with D10G", "chain 2": "B1 chain 2", "modifications": "left off: histidine tag, C-terminal, kept"}, "B9": {"name": "^-5IDH1^D168K/IDH2: truncated -5 IDH1 with D168K replacement plus IDH2; tetrameric (protein)", "chain 1": "B2 chain 1 with D10G, D163K", "chain 2": "B1 chain 2", "modifications": "left off: histidine tag, C-terminal, kept"}, "B10": {"name": "truncated ^-5IDH1/IDH2 enzyme (complex, yeast)", "chain 1": "B2 chain 1 with D10G", "chain 2": "B1 chain 2"}, "B11": {"name": "^-5IDH1^G15A/IDH2 enzyme (complex, yeast)", "chain 1": "B2 chain 1 with D10A", "chain 2": "B1 chain 2"}, "B12": {"name": "IDH1^G15D/IDH2: full-length IDH1 with G15D substitution plus IDH2; stable tetramer (protein)", "chain 1": "B1 chain 1 with G15D", "chain 2": "B1 chain 2", "modifications": "left off: histidine tag, C-terminal, kept"}},
  "key": {"[1]": {"substrate": "O=C(O)C[C@H](C(=O)O)[C@@H](O)C(=O)O", "experiment": "Apparent S0.5 for isocitrate", "format": "biochemical", "settings": "pH 7.4; 24.0 °C"}, "SEC": {"target": "the molecule itself", "experiment": "SEC"}, "AUC [2]": {"target": "the molecule itself", "experiment": "AUC"}, "[3]": {"system": "Yeast NAD+-specific isocitrate dehydrogenase (IDH)", "experiment": "Kinetic analyses: isocitrate saturation velocity curves of purified IDH enzymes", "format": "biochemical", "settings": "for Hill coef. with respect to isocitrate, − AMP: absence of AMP; for Vmax (apparent), + AMP: isocitrate velocity saturation curve; for Vmax (apparent), + AMP / Hill coef. with respect to isocitrate, + AMP: presence of 100 μM AMP", "summary_of_the_method": "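His-tagged IDH purified by Ni2+-NTA, stored at −20 °C in elution buffer with 20% glycerol, quantified by A280. Assays at 24 °C used 40 mM Tris-HCl pH 7.4, 4 mM MgCl2 and 0.5 mM NAD+. D-isocitrate was varied 0–5 mM, with or without 100 μM AMP, and NADH formation was followed. Apparent S0.5 and Hill coefficients came from saturation curves, Vmax as maximum velocity per mg, over two independent experiments.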"}, "AUC [4]": {"target": "the molecule itself", "experiment": "AUC", "remark": "listed apart in the source"}},
  "note": "Residue numbers refer to the chain shown, from its start. Names and notes keep the numbering of the source.",
  "data": [
    {"molecule": "B1", "values": [
      {"measurement": "K0.5", "setting": "[1]", "result": "0.53/0.10 (±0.10/0) mM"}
    ]},
    {"molecule": "B2", "values": [
      {"measurement": "K0.5", "setting": "[1]", "result": "0.64/0.14 (±0.03/0.04) mM"},
      {"measurement": "stoichiometry N", "setting": "SEC", "result": 4}
    ]},
    {"molecule": "B3", "values": [
      {"measurement": "stoichiometry N", "setting": "AUC [2]", "result": 8}
    ]},
    {"molecule": "B4", "values": [
      {"measurement": "K0.5", "setting": "[1]", "result": "0.61/0.13 (±0.13/0.04) mM"}
    ]},
    {"molecule": "B5", "values": [
      {"measurement": "Hill coef. with respect to isocitrate, − AMP", "setting": "[3]", "result": 2.2},
      {"measurement": "Vmax (apparent), + AMP", "setting": "[3]", "result": 15.4, "unit": "units/mg"},
      {"measurement": "Hill coef. with respect to isocitrate, + AMP", "setting": "[3]", "result": 2.0},
      {"measurement": "reduction in apparent Vmax relative to ^-5IDH1/IDH2", "setting": "[3]", "result": "~ 50%"}
    ]},
    {"molecule": "B6", "values": [
      {"measurement": "K0.5", "setting": "[1]", "result": "0.60/0.13 (±0.13/0.01) mM"},
      {"measurement": "stoichiometry N", "setting": "AUC [4]", "result": 4}
    ]},
    {"molecule": "B7", "values": [
      {"measurement": "stoichiometry N", "setting": "AUC [2]", "result": 8}
    ]},
    {"molecule": "B8", "values": [
      {"measurement": "Hill coef. with respect to isocitrate, − AMP", "setting": "[3]", "result": 3.1},
      {"measurement": "Vmax (apparent), + AMP", "setting": "[3]", "result": 30.3, "unit": "units/mg"},
      {"measurement": "Hill coef. with respect to isocitrate, + AMP", "setting": "[3]", "result": 3.5}
    ]},
    {"molecule": "B9", "values": [
      {"measurement": "Hill coef. with respect to isocitrate, − AMP", "setting": "[3]", "result": 2.2},
      {"measurement": "Vmax (apparent), + AMP", "setting": "[3]", "result": 15.3, "unit": "units/mg"},
      {"measurement": "Hill coef. with respect to isocitrate, + AMP", "setting": "[3]", "result": 2.0},
      {"measurement": "reduction in apparent Vmax relative to ^-5IDH1/IDH2", "setting": "[3]", "result": "~ 50%"}
    ]},
    {"molecule": "B10", "values": [
      {"measurement": "K0.5", "setting": "[1]", "result": "0.52/0.11 (±0.04/0.01) mM"},
      {"measurement": "stoichiometry N", "setting": "SEC", "result": 8}
    ]},
    {"molecule": "B11", "values": [
      {"measurement": "stoichiometry N", "setting": "AUC [4]", "result": "> 4"}
    ]},
    {"molecule": "B12", "values": [
      {"measurement": "Hill coef. with respect to isocitrate, − AMP", "setting": "[3]", "result": 2.3},
      {"measurement": "Vmax (apparent), + AMP", "setting": "[3]", "result": 21.9, "unit": "units/mg"},
      {"measurement": "Hill coef. with respect to isocitrate, + AMP", "setting": "[3]", "result": 2.0},
      {"measurement": "reduction in apparent Vmax relative to IDH1/IDH2 (wild-type)", "setting": "[3]; relative to IDH1/IDH2", "result": "~ 38%"}
    ]}
  ]
}
